Holding throughout (type): functional
One assay concerns UACC-62. Kind of assay: Antiproliferative activity was determined for 50% growth inhibition against human melanoma UACC-62 cell line. A digest of the protocol:
(§1)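 Human cancer cell lines from the roughly 55-line panel. GI50 is the concentration giving 50% growth inhibition. The test range was 10^-4 to 10^-8 M. Values outside the range were set to the minimum (10^-8 M) or the maximum (10^-4 M).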

A further assay relates to SF-539. Briefly: Antiproliferative activity was determined for 50% growth inhibition against human CNS SF-539 cell line. The essentials:
as §1

Assay [1] deals with Panel (Carcinoma cell lines). Briefly: Mean graph midpoint for growth inhibition of all human cancer cell lines. Further details: unit: µM. The essentials:
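Mean graph midpoint across all cell lines successfully tested in the roughly 55-line human cancer panel. Each line's GI50 is the 50% growth-inhibition concentration, tested over 10^-4 to 10^-8 M. Out-of-range values were set to 10^-8 M or 10^-4 M before averaging.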

Another assay has as its system MDA-MB-435. Briefly: Antiproliferative activity was determined for 50% growth inhibition against human breast MDA-MB-435 cell line. A digest of the protocol: as §1
For the next assay, the system named is HCT-116. Kind of assay: Antiproliferative activity was determined for 50% growth inhibition against human colon HCT116 cell line. A digest of the protocol: as §1
A further assay concerns OVCAR-3. Briefly: Antiproliferative activity was determined for 50% growth inhibition against human ovarian OVCAR-3 cell line. A digest of the protocol:
as §1

The test system of a further assay is DU-145. Briefly: Antiproliferative activity was determined for 50% growth inhibition against human Prostate DU-145 cell line. The essentials:
as §1

The next assay has as its system HOP-62. Kind of assay: Antiproliferative activity was determined for 50% growth inhibition against human lung HOP-62 cell line. A digest of the protocol:
as §1

The test system of the next assay is SN12C. Briefly: Antiproliferative activity was determined for 50% growth inhibition against human renal SN12C cell line. A digest of the protocol: as §1

Turning to `COc1cc2c3c(n(CCCCl)c(=O)c2cc1OC)-c1cc2c(cc1C3=O)OCO2`, the GI50 in the assay on UACC-62 (Homo sapiens, UACC-62) was 68.6 µM; with SF-539 (Homo sapiens, SF-539) it was 40.7 µM; in the assay with MDA-MB-435 (Homo sapiens, MDA-MB-435), 80.5 µM; with HCT-116 (Homo sapiens, HCT-116), 72.6 µM; in the assay on OVCAR-3 (Homo sapiens, OVCAR-3) it was > 100 µM; in the assay with DU-145 (Homo sapiens, DU-145), 16.8 µM. Further, the GI50 in the assay with HOP-62 (Homo sapiens, HOP-62) was 40.4 µM; in the assay with SN12C (Homo sapiens, SN12C), 24 µM. Besides, the MGM in assay [1] came to 47.9.
`O=C1c2ccccc2-c2c1c1ccccc1c(=O)n2O`: the GI50 in the assay with UACC-62 (Homo sapiens, UACC-62) was 21.5 µM; in the assay on SF-539 (Homo sapiens, SF-539), 15.3 µM; in the assay with MDA-MB-435 (Homo sapiens, MDA-MB-435) it was 29.1 µM; with HCT-116 (Homo sapiens, HCT-116) it was 24.3 µM; in the assay with OVCAR-3 (Homo sapiens, OVCAR-3), 30.2 µM; in the assay on DU-145 (Homo sapiens, DU-145), 40.2 µM. In addition, the GI50 was 56.6 µM in the assay with HOP-62 (Homo sapiens, HOP-62) and 35.7 µM in the assay on SN12C (Homo sapiens, SN12C). Besides, in assay [1], the MGM came to 29.5.
Take `O=C1c2ccccc2-c2c1c1ccccc1c(=O)n2CCCO`: the GI50 with UACC-62 (Homo sapiens, UACC-62) turned out to be 16.2 µM; in the assay on SF-539 (Homo sapiens, SF-539), 52.5 µM; with MDA-MB-435 (Homo sapiens, MDA-MB-435), 39.7 µM; with HCT-116 (Homo sapiens, HCT-116), 3.64 µM; in the assay with OVCAR-3 (Homo sapiens, OVCAR-3), 28.8 µM; with DU-145 (Homo sapiens, DU-145), 9.56 µM. Moreover, the GI50 was found to be 4.89 µM in the assay on HOP-62 (Homo sapiens, HOP-62) and 6.49 µM in the assay on SN12C (Homo sapiens, SN12C). This compound had an MGM in assay [1] of 10.3.
On to `COc1cc2c3c(n(CCCN)c(=O)c2cc1OC)-c1cc2c(cc1C3=O)OCO2.Cl`, for which the 50% growth inhibitory concentration (GI50) is 0.25 µM in the assay on UACC-62 (Homo sapiens, UACC-62); 0.26 µM in the assay with SF-539 (Homo sapiens, SF-539); 1.21 µM with MDA-MB-435 (Homo sapiens, MDA-MB-435); 0.13 µM with HCT-116 (Homo sapiens, HCT-116); 0.31 µM with OVCAR-3 (Homo sapiens, OVCAR-3); 0.04 µM in the assay on DU-145 (Homo sapiens, DU-145). Besides, the GI50 in the assay with HOP-62 (Homo sapiens, HOP-62) worked out at 0.06 µM; with SN12C (Homo sapiens, SN12C), 0.31 µM. Also, the MGM in assay [1] is reported as 0.16.
With `COc1cc2c(cc1OC)-c1c(c3cc(OC)c(OC)cc3c(=O)n1CCCNCCCO)C2=O.Cl`, the GI50 with UACC-62 was found to be 1.87 µM; in the assay on SF-539, 0.42 µM; in the assay with MDA-MB-435 it was 2.42 µM; in the assay on HCT-116 it was 0.71 µM; in the assay on OVCAR-3, 3.8 µM; in the assay on DU-145 it was 0.23 µM. The GI50 with HOP-62 stood at 0.32 µM; with SN12C it was 0.23 µM. The compound further came in with an MGM in assay [1] of 1.14.
As to `COc1cc2c(cc1OC)-c1c(c3ccccc3c(=O)n1CCCN)C2=O.Cl`, the GI50 came to 1.27 µM with UACC-62 (Homo sapiens, UACC-62); 2.93 µM with SF-539 (Homo sapiens, SF-539); 1.05 µM in the assay with MDA-MB-435 (Homo sapiens, MDA-MB-435); 0.35 µM with HCT-116 (Homo sapiens, HCT-116); 0.85 µM in the assay on OVCAR-3 (Homo sapiens, OVCAR-3); 0.89 µM in the assay with DU-145 (Homo sapiens, DU-145). Moreover, the GI50 came to 0.19 µM in the assay on HOP-62 (Homo sapiens, HOP-62) and 0.43 µM in the assay on SN12C (Homo sapiens, SN12C). In assay [1], this compound yielded an MGM of 0.62.
With `CCn1c2c(c3cc(OC)c(OC)cc3c1=O)Cc1cc3c(cc1-2)OCO3`, the concentration for 50% growth inhibition (GI50) with UACC-62 (Homo sapiens, UACC-62) was > 100 µM; in the assay with SF-539 (Homo sapiens, SF-539), > 100 µM; with MDA-MB-435 (Homo sapiens, MDA-MB-435), > 100 µM; in the assay with HCT-116 (Homo sapiens, HCT-116) it was > 100 µM; with OVCAR-3 (Homo sapiens, OVCAR-3) it was > 100 µM; in the assay with DU-145 (Homo sapiens, DU-145), > 100 µM. Further, the GI50 with HOP-62 (Homo sapiens, HOP-62) was > 100 µM; in the assay with SN12C (Homo sapiens, SN12C), > 100 µM. This compound also yielded an MGM in assay [1] of 85.1.

Values taken from ChEMBL document CHEMBL1133678, “Synthesis of new indeno[1,2-c]isoquinolines: cytotoxic non-camptothecin topoisomerase I inhibitors” (2000).
